In PMC4719142 (ACS Chemical Biology, 2015) one finds IC50 data, which are given here for one compound.

The subject of one experiment is several other cell lines. The settings on record: literature values across several other cell lines ref 33, 34; cited from earlier work.
In a further experiment the test system is L363 cells. Put plainly: Cell viability. Type of experiment: cell-based, Human. The settings on record: L363, 72 h treatment, four replicates ± SEM. The gist of the method: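 MTS viability run in quadruplicate at the stated times and doses. Lines were grown in RPMI-1640 with 2 mM L-glutamine, 10% FBS and penicillin/streptomycin at 37 °C, 5% CO2. MTS reagent was added directly for 90 min at 37 °C. Formazan absorbance was read at 500 nm. Viability was normalised to DMSO-treated wells.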

Usually IC50 stands for the concentration at which inhibition is half-maximal. For `CN(C)c1ccc(Nc2c3ccc(NC(=O)CCN4CCCC4)cc3nc3cc(NC(=O)CCN4CCCC4)ccc23)cc1` [BRACO-19], the IC50 with several other cell lines is 1 to 13 µM; with L363 cells, 15.3 ± 4.3 µM.
